# Experimental data reported in ChEMBL document CHEMBL3616436, “Synthesis, cytotoxicity and antimicrobial activity of thiourea derivatives incorporating 3-(trifluoromethyl)phenyl moiety” (Eur J Med Chem, 2015).
# The source made the active and inactive calls. No cut-off for these calls is given here.
# Experiments:
# [1] = system: Staphylococcus epidermidis; experiment: Ratio of ciprofloxacin MIC to compound MIC for hospital methicillin-resistant Staphylococcus epidermidis 62/04 after 18 hrs by twofold serial microdilution method; assay type: functional
# Method in brief: (§1)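 Ratio of MICs for ciprofloxacin and test agent, each from twofold serial broth microdilution in Mueller-Hinton broth following CLSI guidelines. DMSO stock was diluted in sterile water to 0.125–512 µg/mL, with a final inoculum of 10^5 CFU/mL.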
# [2] = system: Staphylococcus aureus; experiment: Antimicrobial activity against Staphylococcus aureus ATCC 29213 at 400 ug after 18 hrs by disc-diffusion method; assay type: functional; details: ATCC 29213, 18 h, read-out: IZ
# Method in brief: (§2)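 Disc diffusion on Mueller-Hinton II agar per CLSI; 9 mm paper discs loaded with 400 µg compound from DMSO solution, dried, placed on agar; growth inhibition zone diameter read after 18 h at 35°C.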
# [3] = Cytotoxicity against African green monkey Vero 76 cells assessed as cell viability after 48 to 96 hrs by crystal violet staining; assay type: cell-based; details: chlorocebus sabaeus
# [4] = system: Staphylococcus epidermidis; experiment: Antimicrobial activity against hospital methicillin-resistant Staphylococcus epidermidis 16/04 after 18 hrs by twofold serial microdilution method; assay type: functional; details: 16/04, 18 h
# Method in brief: (§3)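 Twofold serial microdilution in Mueller-Hinton broth. Compound stock was made in DMSO and diluted in sterile water. Tested range was 0.125–512 µg/mL. Final inoculum was 10^5 CFU/mL. Plates were incubated 18 h at 35 °C. MIC is the lowest concentration preventing visible growth.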
# [5] = system: Staphylococcus epidermidis; experiment: Antimicrobial activity against Staphylococcus epidermidis ATCC 12228 at 400 ug after 18 hrs by disc-diffusion method; assay type: functional; method in brief: as §2
# [6] = system: Staphylococcus epidermidis; experiment: Antimicrobial activity against hospital methicillin-resistant Staphylococcus epidermidis 63/04 after 18 hrs by twofold serial microdilution method; assay type: functional; details: 63/04, 18 h; method in brief: as §3
# [7] = system: Staphylococcus aureus; experiment: Antimicrobial activity against Staphylococcus aureus ATCC 25923 after 18 hrs by twofold serial microdilution method; assay type: functional; details: ATCC 25923, 18 h
# [8] = system: Staphylococcus aureus; experiment: Antimicrobial activity against Staphylococcus aureus ATCC 25923 at 400 ug after 18 hrs by disc-diffusion method; assay type: functional; details: ATCC 25923, 18 h, read-out: IZ; method in brief: as §2
# [9] = system: Coxsackievirus B5; experiment: Antiviral activity against Human coxsackievirus B5 ATCC VR-29 infected in African green monkey Vero 76 cells assessed as reduction of virus-plaque formation after 3 days by crystal violet staining; assay type: functional, organism-based; details: Enterovirus B, ATCC VR-29, Vero, 72 h
# Method in brief: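 Plaque reduction: Vero-76 at 2x10^5 cells/well grown to confluent monolayers, infected 2 h at 50–100 PFU/well; after removing unadsorbed virus, overlay of D-MEM, 1% inactivated FBS, 0.75% methylcellulose with or without serial compound dilutions; 3 days at 37°C, fixed and stained with crystal violet in 50% ethanol, plaques counted; EC50 by linear regression.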
# [10] = system: Staphylococcus aureus; experiment: Antimicrobial activity against hospital methicillin-resistant Staphylococcus aureus 522/11 after 18 hrs by twofold serial microdilution method; assay type: functional; details: 522/11, 18 h; method in brief: as §3
# [11] = Cytotoxicity against bovine MDBK cells assessed as cell viability after 48 to 96 hrs by MTT assay; assay type: cell-based, Bos taurus; details: cattle
# [12] = system: Proteus vulgaris; experiment: Antimicrobial activity against Proteus vulgaris NCTC 4635 at 400 ug after 18 hrs by disc-diffusion method; assay type: functional; method in brief: as §2
# [13] = system: Vaccinia virus; experiment: Antiviral activity against Human Vaccinia virus ATCC VR-1549 infected in African green monkey Vero 76 cells assessed as reduction of virus-plaque formation after 3 days by crystal violet staining; assay type: functional, organism-based; details: Orthopoxvirus vaccinia, ATCC VR-1549, Vero, 72 h
# [14] = system: Staphylococcus epidermidis; experiment: Ratio of ciprofloxacin MIC to compound MIC for hospital methicillin-resistant Staphylococcus epidermidis 63/04 after 18 hrs by twofold serial microdilution method; assay type: functional; method in brief: as §1
# [15] = system: Staphylococcus aureus; experiment: Antimicrobial activity against hospital methicillin-resistant Staphylococcus aureus 81/05 after 18 hrs by twofold serial microdilution method; assay type: functional; details: 81/05, 18 h; method in brief: as §3
# [16] = system: Staphylococcus epidermidis; experiment: Antimicrobial activity against hospital methicillin-resistant Staphylococcus epidermidis 31/04 after 18 hrs by twofold serial microdilution method; assay type: functional; details: 31/04, 18 h; method in brief: as §3
# [17] = system: Human immunodeficiency virus 1; experiment: Antiviral activity against HIV1 3B infected in human MT4 cells assessed as protection against virus-induced cytopathogenicity by MTT assay; assay type: functional, organism-based; details: Human immunodeficiency virus 1, 3B
# [18] = system: Mycobacterium tuberculosis; experiment: Antimycobacterial activity against Mycobacterium tuberculosis H37Rv ATCC 25618; assay type: functional
# Method in brief: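 Classical test-tube successive-dilution method in Youmans' modification of Proskauer and Beck liquid medium with 10% bovine serum. Inoculum came from 14-day cultures. DMSO stock was 10 mg/mL, diluted geometrically in medium. Tubes were incubated at 37 °C. Concentrations tested were 3.1, 6.2, 12.5, 25, 50 and 100 µg/ml. MIC is the minimum concentration inhibiting growth relative to compound-free tubes.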
# [19] = system: Yellow fever virus; experiment: Antiviral activity against Yellow fever virus 17D infected in BHK cells assessed as protection against virus-induced cytopathogenicity after 3 to 4 days by MTT assay; assay type: functional, cell-based
# [20] = Cytotoxicity against BHK cells assessed as cell viability after 48 to 96 hrs by MTT assay; assay type: cell-based, Mesocricetus auratus; details: hamster
# [21] = system: Vesicular stomatitis virus; experiment: Antiviral activity against Vesicular stomatitis virus ATCC VR 1540 infected in African green monkey Vero 76 cells assessed as reduction of virus-plaque formation after 2 days by crystal violet staining; assay type: functional, organism-based; details: ATCC VR 1540, Vero, 48 h
# [22] = system: Staphylococcus epidermidis; experiment: Antimicrobial activity against Staphylococcus epidermidis ATCC 35984 at 400 ug after 18 hrs by disc-diffusion method; assay type: functional; method in brief: as §2
# [23] = system: Staphylococcus epidermidis; experiment: Ratio of ciprofloxacin MIC to compound MIC for hospital methicillin-resistant Staphylococcus epidermidis 76/04 after 18 hrs by twofold serial microdilution method; assay type: functional; method in brief: as §1
# [24] = system: Staphylococcus aureus; experiment: Antimicrobial activity against hospital methicillin-resistant Staphylococcus aureus 573/11 after 18 hrs by twofold serial microdilution method; assay type: functional; details: 573/11, 18 h; method in brief: as §3
# [25] = system: Staphylococcus aureus; experiment: Antimicrobial activity against Staphylococcus aureus NCTC 4163 at 400 ug after 18 hrs by disc-diffusion method; assay type: functional; details: NCTC 4163, 18 h, read-out: IZ; method in brief: as §2
# [26] = system: Staphylococcus epidermidis; experiment: Ratio of ciprofloxacin MIC to compound MIC for hospital methicillin-resistant Staphylococcus epidermidis 31/04 after 18 hrs by twofold serial microdilution method; assay type: functional; method in brief: as §1
# [27] = system: Enterococcus hirae; experiment: Antimicrobial activity against Enterococcus hirae ATCC 10541 at 400 ug after 18 hrs by disc-diffusion method; assay type: functional; method in brief: as §2
# [28] = system: Bacillus subtilis; experiment: Antimicrobial activity against Bacillus subtilis ATCC 6633 at 400 ug after 18 hrs by disc-diffusion method; assay type: functional; details: ATCC 6633, 18 h, read-out: IZ; method in brief: as §2
# [29] = system: Staphylococcus aureus; experiment: Antimicrobial activity against hospital methicillin-resistant Staphylococcus aureus 57/05 after 18 hrs by twofold serial microdilution method; assay type: functional; details: 57/05, 18 h; method in brief: as §3
# [30] = system: Bacillus cereus; experiment: Antimicrobial activity against Bacillus cereus ATCC 11778 at 400 ug after 18 hrs by disc-diffusion method; assay type: functional; details: ATCC 11778, 18 h, read-out: IZ; method in brief: as §2
# [31] = system: Micrococcus luteus; experiment: Antimicrobial activity against Micrococcus luteus ATCC 9341 at 400 ug after 18 hrs by disc-diffusion method; assay type: functional; method in brief: as §2
SMILES,Ratio [1],zone of inhibition at 400 µg/disc [2] [mm],CC50 [3] [µM],MIC [4] [µg/mL],MIC [6] [µg/mL],MIC [7] [µg/mL],zone of inhibition at 400 µg/disc [8] [mm],EC50 [9] [µM],MIC [10] [µg/mL],CC50 [11] [µM],EC50 [13] [µM],Ratio [14],MIC [15] [µg/mL],MIC [16] [µg/mL],EC50 [17] [µM],MIC [18] [µg/mL],EC50 [19] [µM],CC50 [20] [µM],EC50 [21] [µM],Ratio [23],also measured
FC(F)(F)c1cccc(NC(=S)Nc2cccc(Br)c2)c1,128,29,14,2,1,1,28,> 14,0.5,10,> 14,128,1,2,> 9.2,100,> 10,10,> 14,128,"zone of inhibition at 400 µg/disc ([5]; ATCC 12228, 18 h, read-out: IZ): 29 mm; zone of inhibition at 400 µg/disc ([12]; NCTC 4635, 18 h, read-out: IZ): 12 mm; zone of inhibition at 400 µg/disc ([22]; ATCC 35984, 18 h, read-out: IZ): 27 mm; MIC [24]: 0.25 µg/mL; zone of inhibition at 400 µg/disc [25]: 28 mm; Ratio [26]: 128; zone of inhibition at 400 µg/disc ([27]; ATCC 10541, 18 h, read-out: IZ): 13 mm; zone of inhibition at 400 µg/disc [28]: 26 mm; MIC [29]: 1 µg/mL; zone of inhibition at 400 µg/disc [30]: 24 mm; zone of inhibition at 400 µg/disc ([31]; ATCC 9341, 18 h, read-out: IZ): 33 mm"
FC(F)(F)c1cccc(NC(=S)Nc2ccc(Cl)cc2)c1,128,12,11,16,16,8,12,> 11,16,17,> 11,128,16,16,> 6.8,> 100,> 10,10,> 11,128,inhibition zone (IZ) [5]: inactive; inhibition zone (IZ) [12]: inactive; inhibition zone (IZ) [22]: inactive; MIC [24]: 8 µg/mL; zone of inhibition at 400 µg/disc [25]: 12 mm; Ratio [26]: 128; inhibition zone (IZ) [27]: inactive; zone of inhibition at 400 µg/disc [28]: 12 mm; MIC [29]: 16 µg/mL; zone of inhibition at 400 µg/disc [30]: 12 mm; inhibition zone (IZ) [31]: inactive
